Here are results for four molecules from ChEMBL document CHEMBL1142131, “Effect of anaerobic growth on quinolone lethality with Escherichia coli” (2007).

In brackets after ≈: the same amount, converted by molar mass. Activity calls are given as the source filed them. The calls are words filed in the database; no cut-off is given here.

Experiment [1] deals with Escherichia coli. Kind of experiment: Bactericidal activity against Escherichia coli DM4100 in anaerobic condition. Format: functional, organism-based. Put shortly:
(§1)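 Mid-log aerobic cultures at 37°C were split into 2-ml portions in sealed tubes flushed with anaerobic gas (85% N2, 10% H2, 5% CO2). After 20 min, anaerobic quinolone solution was added and incubation continued 2 h under gas flow. Cells were diluted in ice-cold LB, plated aerobically on drug-free LB agar overnight at 37°C. Survival is CFU relative to CFU at drug addition.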

Experiment [2] has as its system Escherichia coli. Kind of experiment: Bactericidal activity against Escherichia coli DM4100 in aerobic condition. Format: functional, organism-based. In short, it runs like this: (§2)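 Mid-log cells grown aerobically at 37°C in liquid medium, split into 2-ml portions and given quinolone for 2 h with shaking in air. Chloramphenicol 20 µg/ml was added 10 min before quinolone for the chloramphenicol arm. Cells were diluted in ice-cold LB and plated on drug-free LB agar overnight at 37°C aerobically. Read-out is CFU relative to CFU at time of quinolone addition.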

Experiment [3] deals with Escherichia coli. Kind of experiment: Bactericidal activity against Escherichia coli DM4100 in saline. In kind it is functional, organism-based.
Experiment [4] relates to Escherichia coli. Kind of experiment: Bactericidal activity against Escherichia coli DM4100 in the presence of chloramphenicol. Format: functional, organism-based. In short, it runs like this: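 Aerobically growing mid-log cells at 37°C received chloramphenicol to 20 µg/ml 10 min before the quinolone. Treatment ran 2 h. Cells were diluted in ice-cold LB and plated aerobically on drug-free LB agar overnight at 37°C. Survival is CFU relative to CFU at quinolone addition. Replicate experiments were run.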

The subject of experiment [5] is Escherichia coli. Kind of experiment: Bacteriostatic activity against Escherichia coli DM4100 in anaerobic condition. In kind it is functional. In short, it runs like this:
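MIC from 10^4 to 10^5 cells/ml in liquid medium with serial twofold quinolone dilutions. Incubated at 37°C in sealed tubes after 20 min flushing with anaerobic gas (85% N2, 10% H2, 5% CO2).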

The subject of experiment [6] is Escherichia coli. Kind of experiment: Chromosome fragmentation in Escherichia coli DM4100 assessed as reduced lysate viscosity at 50 ug/ml after 2 hrs in aerobic condition. In kind it is functional, organism-based. In short, it runs like this: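 Exponential aerobic cells were treated 2 h with drug, then gently lysed with lysozyme and nonionic detergents at 20°C for 2–3 min. Lysate twofold dilutions received pancreatic RNase 20 µg/ml, were heated at 80°C for 2 min, chilled on ice and brought to 20°C. Viscosity was measured by capillary viscometry.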

The subject of experiment [7] is Escherichia coli. Kind of experiment: Bacteriostatic activity against Escherichia coli DM4100 in aerobic condition. In kind it is functional. In short, it runs like this: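 MIC from 10^4 to 10^5 cells/ml in liquid medium with serial twofold quinolone dilutions. Incubated at 37°C with shaking, 2-ml cultures, aerobic.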
Experiment [8] concerns Escherichia coli. Kind of experiment: Bactericidal activity in Escherichia coli KD2329 with gyrA-par C resistant mutation. In kind it is functional, organism-based. Put shortly: as §2
Experiment [9] has as its system Escherichia coli. Kind of experiment: Bactericidal activity in Escherichia coli KD1373 containing parC resistance mutation in aerobic condition. In kind it is functional, organism-based. In short, it runs like this: as §2
Experiment [10] has as its system Escherichia coli. Kind of experiment: Bactericidal activity in Escherichia coli KD1373 containing parC resistance mutation in presence of chloramphenicol. Format: functional, organism-based. In short, it runs like this:
as §2

Experiment [11] deals with Escherichia coli. Kind of experiment: Bactericidal activity in Escherichia coli KD1373 containing parC resistance mutation in anaerobic condition. Format: functional, organism-based. Put shortly: as §1
Experiment [12] deals with Escherichia coli. Kind of experiment: Bactericidal activity in Escherichia coli KD1373 containing parC mutation in anerobic condition. In kind it is functional, organism-based. In short, it runs like this:
as §1

For experiment [13], the system named is Escherichia coli. Kind of experiment: Bactericidal activity in Escherichia coli KD2750 containing gyrA resistant mutation in anerobic condition. In kind it is functional, organism-based. Put shortly:
as §1

Experiment [14] has as its system Escherichia coli. Kind of experiment: Bactericidal activity in Escherichia coli KD2329 containing gyrA-parC mutation. Format: functional, organism-based. In short, it runs like this:
as §2

As a reminder, the MIC is the lowest concentration found to suppress growth. High values mean a less susceptible organism, low ones a more susceptible organism.

In the case of `O=C(O)c1cn(C2CC2)c2cc(N3CCNCC3)c(F)cc2c1=O`, the outcome in the experiment with Escherichia coli [1], in the experiment with Escherichia coli [2], in the experiment with Escherichia coli [3] and with Escherichia coli [4] was Active.
`CCn1cc(C(=O)O)c(=O)c2ccc(C)nc21` [NALIDIXIC ACID]: the outcome in the experiment on Escherichia coli [1], in the experiment with Escherichia coli [3] and in the experiment with Escherichia coli [4] was inactive. Moreover, the result in the experiment with Escherichia coli [2] and in the experiment on Escherichia coli [6] was Active. Further, the MIC against Escherichia coli [5] and against Escherichia coli [7] was 5 µg/mL (≈ 21.5 µM) in each case.
Consider `CCN1CCN(c2c(F)cc3c(=O)c(C(=O)O)cn(C4CC4)c3c2OC)CC1`, for which, in the experiment on Escherichia coli [8], the result was inactive. The outcome in the experiment with Escherichia coli [9], in the experiment with Escherichia coli [1], in the experiment on Escherichia coli [10], in the experiment with Escherichia coli [2], in the experiment on Escherichia coli [4] and in the experiment with Escherichia coli [11] was Active. Besides, the minimal inhibitory concentration (MIC) in the experiment on Escherichia coli [5] and with Escherichia coli [7] was 0.08 µg/mL (≈ 0.205 µM) each time.
On to `CCn1cc(C(=O)O)c(=O)c2cc(F)c(N3CCNCC3)cc21` [NORFLOXACIN], for which the result with Escherichia coli [12], in the experiment with Escherichia coli [13], with Escherichia coli [1], in the experiment with Escherichia coli [2] and with Escherichia coli [3] was Active. For the same molecule, the outcome with Escherichia coli [4] and in the experiment with Escherichia coli [14] was inactive. For the same molecule, the MIC in the experiment with Escherichia coli [5] and against Escherichia coli [7] was 0.075 µg/mL (≈ 0.235 µM) in each case.
